20 compounds from ChEMBL document CHEMBL1255454, “Systematic approach to optimizing specifically targeted antimicrobial peptides against Streptococcus mutans” (2010) can be followed below.

Test [1] deals with Streptococcus mutans. Put plainly: Antimicrobial activity against Streptococcus mutans UA159 after 16 to 20 hrs by broth microdilution assay. Format: functional. The method in brief:
(§1)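 Broth microdilution. Twofold peptide dilutions were made in 50% BHI–50% sterile water for oral streptococci and in 1× Mueller-Hinton broth for the other bacteria. First round 500 to 0.97 µg/ml; a second round of 64 to 0.5 µg/ml was run in some cases, reporting its mode. Inoculum ~1 × 10^5 CFU/ml, 37°C for 16–20 h. Read A600; MIC taken as complete inhibition or ≥90% turbidity reduction versus peptide-free control.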
On the technique in general: Broth dilution looks for growth in wells or tubes with falling amounts of substance.

For test [2], the system named is Streptococcus sanguinis. Put plainly: Antimicrobial activity against Streptococcus sanguinis NY101 after 16 to 20 hrs by broth microdilution assay. It is filed as functional. A digest of the protocol: as §1
In test [3] the test system is Streptococcus mitis. Put plainly: Antimicrobial activity against Streptococcus mitis ATCC 903 after 16 to 20 hrs by broth microdilution assay. Format: functional. The method in brief:
as §1

Test [4] in a line: Antimicrobial activity against Streptococcus gordonii Challis DL1 after 16 to 20 hrs by broth microdilution assay. Format: functional, Streptococcus gordonii str. Challis. The method in brief:
as §1

For test [5], the system named is Staphylococcus aureus. Description: Antimicrobial activity against methicillin-resistant Staphylococcus aureus after 16 to 20 hrs by broth microdilution assay. Format: functional. The method in brief: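 MRSA grown aerobically in BHI at 37°C. Broth microdilution: 2-fold peptide dilutions in 1× Mueller-Hinton broth, first round 500 to 0.97 µg/ml; if activity below 62.5 µg/ml, sometimes a second round at 64 to 0.5 µg/ml, reporting the mode. Inoculum ~1 × 10^5 CFU/ml, 37°C for 16-20 h. A600 read. MIC = lowest concentration giving complete inhibition or ≥90% turbidity reduction versus peptide-free control.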

In test [6] the test system is Pseudomonas aeruginosa. Description: Antimicrobial activity against Pseudomonas aeruginosa PAK after 16 to 20 hrs by broth microdilution assay. It is filed as functional. A digest of the protocol: as §1

In brackets after ≈: the same amount, converted by molar mass. Square brackets hold non-standard residues; d marks the D form. Peptide text beside a SMILES is read from it. Aoc = NCCCCCCCC(=O)O

With `CC[C@H](C)[C@H](NC(=O)[C@H](Cc1ccccc1)NC(=O)[C@H](Cc1cnc[nH]1)NC(=O)[C@H](CCCCN)NC(=O)[C@@H](NC(=O)[C@@H](N)Cc1ccccc1)[C@@H](C)CC)C(=O)N[C@@H](Cc1cnc[nH]1)C(=O)N[C@@H](CCCNC(=N)N)C(=O)N[C@@H](Cc1ccccc1)C(=O)NCCCCCCCC(=O)N[C@@H](CC(C)C)C(=O)N[C@@H](CCC(N)=O)C(=O)N[C@@H](CC(C)C)C(=O)N[C@@H](CC(C)C)C(=O)N[C@@H](CCCCN)C(=O)N[C@@H](CCC(N)=O)C(=O)N[C@@H](CC(C)C)C(=O)N[C@@H](CC(C)C)C(=O)N[C@@H](CCCCN)C(=O)N[C@@H](CC(C)C)C(=O)N[C@@H](CC(C)C)C(=O)N[C@@H](CCCCN)C(=O)N[C@@H](CCC(N)=O)C(=O)N[C@@H](Cc1ccccc1)C(N)=O` (H-FIKHFIHRF[Aoc]LQLLKQLLKLLKQF-NH2), the MIC (in general, the lowest concentration that inhibits growth of the organism) in test [1] is 16 µg/mL (≈ 5.17 µM); in test [2], 32 µg/mL (≈ 10.3 µM); in test [3], 62.5 µg/mL (≈ 20.2 µM); in test [4] it was 32 µg/mL (≈ 10.3 µM); in test [5] it was 62.5 µg/mL (≈ 20.2 µM); in test [6] it was 62.5 µg/mL (≈ 20.2 µM).

Regarding `CC[C@H](C)[C@H](NC(=O)[C@H](Cc1ccccc1)NC(=O)CCCCCCCNC(=O)[C@H](Cc1ccccc1)NC(=O)[C@H](CCC(N)=O)NC(=O)[C@H](CCCCN)NC(=O)[C@H](CC(C)C)NC(=O)[C@H](CC(C)C)NC(=O)[C@H](CCCCN)NC(=O)[C@H](CC(C)C)NC(=O)[C@H](CC(C)C)NC(=O)[C@H](CCC(N)=O)NC(=O)[C@H](CCCCN)NC(=O)[C@H](CC(C)C)NC(=O)[C@H](CC(C)C)NC(=O)[C@H](CCC(N)=O)NC(=O)[C@@H](N)CC(C)C)C(=O)N[C@@H](CCCCN)C(=O)N[C@@H](Cc1cnc[nH]1)C(=O)N[C@@H](Cc1ccccc1)C(=O)N[C@H](C(=O)N[C@@H](Cc1cnc[nH]1)C(=O)N[C@@H](CCCNC(=N)N)C(=O)N[C@@H](Cc1ccccc1)C(N)=O)[C@@H](C)CC` (H-LQLLKQLLKLLKQF[Aoc]FIKHFIHRF-NH2), the MIC came out at 8 µg/mL (≈ 2.59 µM) in test [1]; 32 µg/mL (≈ 10.3 µM) in test [2]; 32 µg/mL (≈ 10.3 µM) in test [3]; 16 µg/mL (≈ 5.17 µM) in test [4]; 62.5 µg/mL (≈ 20.2 µM) in test [5]; 32 µg/mL (≈ 10.3 µM) in test [6].

`CC[C@H](C)[C@H](NC(=O)[C@H](Cc1ccccc1)NC(=O)CCCCCCCNC(=O)[C@H](Cc1cnc[nH]1)NC(=O)[C@H](CC(C)C)NC(=O)[C@H](CC(C)C)NC(=O)[C@H](Cc1cnc[nH]1)NC(=O)[C@H](Cc1cnc[nH]1)NC(=O)[C@H](CC(C)C)NC(=O)[C@H](CCCCN)NC(=O)[C@H](CCCCN)NC(=O)[C@H](CC(C)C)NC(=O)[C@H](CC(C)C)NC(=O)[C@H](CCCNC(=N)N)NC(=O)[C@H](CCCNC(=N)N)NC(=O)[C@H](Cc1c[nH]c2ccccc12)NC(=O)[C@@H](N)CCCNC(=N)N)C(=O)N[C@@H](CCCCN)C(=O)N[C@@H](Cc1cnc[nH]1)C(=O)N[C@@H](Cc1ccccc1)C(=O)N[C@H](C(=O)N[C@@H](Cc1cnc[nH]1)C(=O)N[C@@H](CCCNC(=N)N)C(=O)N[C@@H](Cc1ccccc1)C(N)=O)[C@@H](C)CC` (H-RWRRLLKKLHHLLH[Aoc]FIKHFIHRF-NH2): the MIC amounted to 8 µg/mL (≈ 2.44 µM) in test [1]; 16 µg/mL (≈ 4.89 µM) in test [2]; 32 µg/mL (≈ 9.78 µM) in test [3]; 16 µg/mL (≈ 4.89 µM) in test [4]; 62.5 µg/mL (≈ 19.1 µM) in test [5]; 32 µg/mL (≈ 9.78 µM) in test [6].

With `CC[C@H](C)[C@H](NC(=O)[C@H](Cc1ccccc1)NC(=O)CCCCCCCNC(=O)[C@H](Cc1ccccc1)NC(=O)[C@H](Cc1c[nH]c2ccccc12)NC(=O)[C@H](CCCNC(=N)N)NC(=O)[C@H](Cc1c[nH]c2ccccc12)NC(=O)[C@H](CCCNC(=N)N)NC(=O)[C@H](Cc1c[nH]c2ccccc12)NC(=O)[C@@H](N)CCCNC(=N)N)C(=O)N[C@@H](CCCCN)C(=O)N[C@@H](Cc1cnc[nH]1)C(=O)N[C@@H](Cc1ccccc1)C(=O)N[C@H](C(=O)N[C@@H](Cc1cnc[nH]1)C(=O)N[C@@H](CCCNC(=N)N)C(=O)N[C@@H](Cc1ccccc1)C(N)=O)[C@@H](C)CC` (H-RWRWRWF[Aoc]FIKHFIHRF-NH2), the minimum inhibitory concentration (MIC) amounted to 32 µg/mL (≈ 12.5 µM) in test [1]; 32 µg/mL (≈ 12.5 µM) in test [2]; 32 µg/mL (≈ 12.5 µM) in test [3]; 62.5 µg/mL (≈ 24.4 µM) in test [4]; 62.5 µg/mL (≈ 24.4 µM) in test [5]; 125 µg/mL (≈ 48.8 µM) in test [6].

Take H-FIKHFIHRFGGGIKQLLHFFQRF-NH2: the MIC was 8 µg/mL in test [1]; 32 µg/mL in test [2]; 16 µg/mL in test [3]; 32 µg/mL in test [4]; 62.5 µg/mL in test [5]; 125 µg/mL in test [6].

On to H-FIKHFIHRFSATLQLLKQLLKLLKQF-NH2, for which the MIC in test [1] was found to be 16 µg/mL; in test [2] it was 16 µg/mL; in test [3], 32 µg/mL; in test [4] it was 8 µg/mL; in test [5] it was 62.5 µg/mL; in test [6] it was 32 µg/mL.

H-FIKHFIHRFSGGLQLLKQLLKLLKQF-NH2: the MIC turned out to be 16 µg/mL in test [1]; 32 µg/mL in test [2]; 62.5 µg/mL in test [3]; 8 µg/mL in test [4]; 32 µg/mL in test [5]; 32 µg/mL in test [6].

Take H-FIKHFIHRFSGGRWRRLLKKLHHLLH-NH2: the MIC was determined as 16 µg/mL in test [1]; 16 µg/mL in test [2]; 62.5 µg/mL in test [3]; 32 µg/mL in test [4]; 32 µg/mL in test [5]; 32 µg/mL in test [6].

For the compound H-FIKHFIHRFSGGRWRWRWF-NH2, the minimal inhibitory concentration (MIC) in test [1] was 8 µg/mL; in test [2], 32 µg/mL; in test [3], 32 µg/mL; in test [4], 32 µg/mL; in test [5], 32 µg/mL; in test [6], 62.5 µg/mL.

As to H-FKKFWKWFRRFGGGFIKHFIHRF-NH2, the MIC in test [1] came out at 8 µg/mL; in test [2] it was 32 µg/mL; in test [3], 62.5 µg/mL; in test [4], 125 µg/mL; in test [5], 32 µg/mL; in test [6], 125 µg/mL.

Regarding H-IKQLLHFFQRF-NH2, the MIC in test [1] is 24 µg/mL; in test [2], 62.5 µg/mL; in test [3], 62.5 µg/mL; in test [4], 32 µg/mL; in test [5], 62.5 µg/mL; in test [6], 62.5 µg/mL.

Take H-IKQLLHFFQRFGGGFIKHFIHRF-NH2: the MIC in test [1] turned out to be 8 µg/mL; in test [2] it was 32 µg/mL; in test [3], 16 µg/mL; in test [4] it was 32 µg/mL; in test [5] it was 62.5 µg/mL; in test [6], 125 µg/mL.

On to H-LQLLKQLLKLLKQF-NH2, for which the MIC in test [1] stood at 8 µg/mL; in test [2], 8 µg/mL; in test [3], 16 µg/mL; in test [4], 8 µg/mL; in test [5], 16 µg/mL; in test [6] it was 8 µg/mL.

Regarding H-LQLLKQLLKLLKQFSATFIKHFIHRF-NH2, the MIC in test [1] came to 8 µg/mL; in test [2], 16 µg/mL; in test [3], 32 µg/mL; in test [4], 16 µg/mL; in test [5], 32 µg/mL; in test [6], 32 µg/mL.

Take H-LQLLKQLLKLLKQFSGGFIKHFIHRF-NH2: the MIC in test [1] was 8 µg/mL; in test [2], 16 µg/mL; in test [3], 32 µg/mL; in test [4] it was 16 µg/mL; in test [5] it was 32 µg/mL; in test [6], 32 µg/mL.

Turning to H-RWRRLLKKLHHLLH-NH2, the MIC in test [1] was 8 µg/mL; in test [2], 16 µg/mL; in test [3], 32 µg/mL; in test [4], 16 µg/mL; in test [5] it was 16 µg/mL; in test [6], 8 µg/mL.

Consider H-RWRRLLKKLHHLLHSGGFIKHFIHRF-NH2, for which the MIC in test [1] worked out at 8 µg/mL; in test [2] it was 32 µg/mL; in test [3] it was 32 µg/mL; in test [4] it was 16 µg/mL; in test [5], 32 µg/mL; in test [6], 32 µg/mL.

H-RWRWRWFGGGFIKHFIHRF-NH2: the MIC in test [1] came out at 8 µg/mL; in test [2], 32 µg/mL; in test [3], 32 µg/mL; in test [4] it was 32 µg/mL; in test [5], 32 µg/mL; in test [6], 62.5 µg/mL.

With H-RWRWRWFSATFIKHFIHRF-NH2, the MIC in test [1] is 8 µg/mL; in test [2] it was 32 µg/mL; in test [3], 16 µg/mL; in test [4] it was 62.5 µg/mL; in test [5], 62.5 µg/mL; in test [6] it was 62.5 µg/mL.

For the compound H-RWRWRWFSGGFIKHFIHRF-NH2, the MIC was determined as 8 µg/mL in test [1]; 32 µg/mL in test [2]; 32 µg/mL in test [3]; 32 µg/mL in test [4]; 32 µg/mL in test [5]; 62.5 µg/mL in test [6].
